CHO parental Ca: signal in parental CHO cells, OX1R antagonist counter-screen; parental CHO-K1, ATP-induced calcium, Fluo-8 fluorescence; inhibition, % at 5.6 µM; 330,000 compounds, 0.63% hits;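 active = inhibition above that plate's mean sample inhibition plus 3 SD, cut at about 26% in these data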
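Material – parental CHO cells · Reagent – ATP stimulus · Compound – single nominal dose of 5.6 µM per compound · Detection – Fluo-8 fluorescence · Read-out basis – percent inhibition of calcium signal · Controls – ATP-challenged DMSO wells low, unchallenged DMSO wells high · Repeats – no replicates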
OX1R antag-1: antagonists of human orexin 1 receptor | inhibition, % at 5 µM | O43613 | CHO/OX1R cells, Fluo-8 calcium fluorescence, orexin A | 330,000 compounds, 0.43% hits;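 active = inhibition above its plate's threshold, mean inhibition of all tested compounds on the plate plus 3 SD, cut at about 37% in these data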
OX1R antag-2: blocks the human orexin 1 receptor | 330,000 compounds, 1.8% hits | O43613 | inhibition, % at 6.6 µM | OX1R-expressing cells, FRET antagonist read-out; in the data active = inhibition mostly above about 38%, no sharp cut-off; inactive = mostly below about 40%
GPR7 antagonist: human neuropeptides B/W receptor 1 antagonism. P48145. GPR7-expressing cells, fluorescence antagonist assay. inhibition, % at 4.4 µM. 290,000 compounds, 1.1% hits; in the data active = inhibition above about 16%, passing the limit was not always enough;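 also: cells stimulated with the agonist NPW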
Target sequence (P48145 whole entry, looked up): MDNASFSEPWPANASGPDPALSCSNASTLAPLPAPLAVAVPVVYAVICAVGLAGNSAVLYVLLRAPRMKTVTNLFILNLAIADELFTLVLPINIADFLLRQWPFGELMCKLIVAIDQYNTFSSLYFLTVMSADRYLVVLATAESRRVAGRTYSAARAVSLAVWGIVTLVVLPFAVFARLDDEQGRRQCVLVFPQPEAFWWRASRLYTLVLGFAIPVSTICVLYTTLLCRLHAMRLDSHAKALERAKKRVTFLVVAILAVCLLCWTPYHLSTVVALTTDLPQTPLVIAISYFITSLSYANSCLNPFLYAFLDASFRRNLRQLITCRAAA
TAAR1 ag: human TAAR1 agonism | Q96RJ0 | CHO RD-HGA16 TAAR1, Fluo-8 calcium fluorescence; vehicle wells 0%, saturating PEA agonist 100% | activation, % at 3 µM | 360,000 compounds, 0.99% hits | AID 624467;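 active = activation above the mean activation of all test compounds in the run plus 3 SD, cut at about 38% in these data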
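test system = CHO RD-HGA16 cells carrying human TAAR1 plus Gα16 | schedule = 17-24 h seeding, 75 min 37 °C dye, 30 min RT | compound dosing = 3 µM single concentration | control set = DMSO and PEA EC100 | replicates = n 1 | signal = Fluo-8 fluorescence, 5 s baseline then 140 s kinetic read | measure = percent activation vs PEA EC100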
TAAR1 antag: human TAAR1 antagonism | Q96RJ0 | CHO RD-HGA16 TAAR1, Fluo-8 calcium fluorescence, antagonist | inhibition, % at 3 µM | 360,000 compounds, 1.5% hits;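 active = inhibition above a per-plate cutoff, the mean inhibition of test compounds on that plate plus 3 SD, cut at about 49% in these data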
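Assay system: RD-HGA16 CHO cells with stable hTAAR1 and Gα16 / Reagent: EC80 β-phenethylamine stimulus / Doses: 3 µM, single point / Timing: dye loading 75 min at 37 °C, then 30 min room temperature / Measured by: Fluo-8 intracellular calcium dye fluorescence, real-time kinetic reads / Controls: vehicle wells and EC80 agonist wells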
Numbers stand for hits; – = inactive; · = no result given. Only some compounds are listed: those with a hit (about 4.5% of all), similar ones and a draw of the others.

SMILES | CHO parental Ca | OX1R antag-1 | OX1R antag-2 | GPR7 antagonist | TAAR1 ag | TAAR1 antag
COc1ccccc1CN(C)C(=O)CN1CCN(S(=O)(=O)c2ccc3c(c2)OCCCO3)CC1 | – | – | – | · | – | –
CC(C)Oc1ccc(F)cc1-c1cc(C(=O)Nc2ccccc2)[nH]n1 | · | · | · | · | – | 50
Cc1oc(-c2ccccc2Cl)nc1CS(=O)CC(=O)NCCc1ccccc1 (stereo not drawn) | – | – | – | – | 38.2 | –
CCN(CC)c1ccc(-c2sc(Nc3ccccc3)n[n+]2-c2ccc(F)cc2)cc1 | – | – | – | – | 49.3 | –
O=C(CN(C(=O)CCC(=O)Nc1nccs1)c1ccccc1F)NCc1ccccc1 | – | – | – | – | – | –
O=C(NC1CCN(Cc2ccccc2)CC1)c1ccccc1OCc1ccccc1Cl | – | – | – | – | – | –
CCCCN(CCCC)CC(O)COc1ccccc1Br (stereo not drawn) | – | – | – | 26 | – | –
COc1ccc(CCNC(=O)CN2C(=O)NC(c3ccccc3)(c3ccccc3)C2=O)cc1 | – | – | 36.4 | · | – | –
Cc1cccc(OCC(=O)NCC(=O)N/N=C/c2c(C)[nH]c3ccccc23)c1 | – | – | – | – | – | 52
CCCCc1c(-c2ccccc2OC)ncn1Cc1ccccc1F | · | · | · | · | – | –
O=C(O)c1cccc(CSc2nc(-c3ccc(Cl)cc3)cc(C(F)(F)F)n2)c1 | – | – | – | – | – | 53.7
COC(=O)c1ccc(CN2C(=O)[C@]3(OCCC=C[C@H]3C)c3cc(OC)ccc32)cc1 | · | · | · | · | – | –
Cc1sc2ncnc(N3CCC(C(=O)Nc4ccc(OC(F)F)c(Cl)c4)CC3)c2c1C | – | – | 30 | · | – | –
CCOC(=O)N/N=C/c1ccccc1F | – | – | – | – | – | –
COc1ccc(C)cc1NC(=O)CSc1nc2scc(C)c2c(=O)[nH]1 | – | – | 71 | – | – | –
O=C(CSc1nc2ccccc2c(=O)n1NC(=O)Cc1ccccc1)NCc1ccccc1Cl | – | – | 52.6 | – | – | –
O=C(NCc1ccccn1)c1cccc(S(=O)(=O)N2CCCCC2)c1 | – | – | – | · | – | –
Cc1cc(C(=O)NNC(=O)c2ccccc2[N+](=O)[O-])c(C)o1 | – | – | – | · | – | –
Cc1cn(C2CCCCC2)c(=O)[nH]c1=O | · | · | · | · | – | –
COc1ccccc1NC(=O)CSc1nnc(-c2ccc(C)cc2)o1 | – | – | – | – | – | –
O=C(c1cc(F)ccc1F)C1CCCN(C(=O)c2ccc3nccnc3c2)C1 (stereo not drawn) | – | – | – | – | – | –
O=C(NCc1ccccc1)[C@H]1CCCN1C(=O)[C@H]1CCCN1C(=O)c1ccc(F)cc1F | · | · | · | · | – | –
CC1CCCCN1C(=O)c1ccc(Br)o1 (stereo not drawn) | – | – | – | – | – | –
CC(=O)O[C@H]1C[C@@H](n2cnc3c(Cl)ncnc32)[C@@H]2OC(C)(C)O[C@@H]21 | · | · | · | · | – | –
O=C1C(Sc2ccccc2)=C[C@@]2(O)CC[C@@H](O)[C@]1(Sc1ccccc1)[C@H]2O | · | · | · | · | – | –
SMILES | CHO parental Ca | OX1R antag-1 | OX1R antag-2 | GPR7 antagonist | TAAR1 ag | TAAR1 antag
COC(=O)C1=C(C)N(C)C(=NCc2ccc3c(c2)OCO3)NC1c1cccc(C(F)(F)F)c1 (stereo not drawn) | · | · | · | · | – | –
CCc1nnc(N/N=C/c2ccccc2F)n1N | – | – | 74 | – | – | –
N#CC(C#N)=NNc1ccc(S(=O)(=O)N2CCCCC2)cc1 | – | – | 57 | – | – | –
CC(C)N1C(=O)S/C(=C/c2ccc(Sc3nc4ccccc4[nH]3)o2)C1=O | 70.8 | 55.7 | – | – | – | –
O=C(CN1C(=O)/C(=C/c2ccc(C(F)(F)F)cc2)Sc2ccccc21)NCCCN1CCOCC1 | – | – | – | – | – | –
OC1(c2cccc(C(F)(F)F)c2)CCN(c2ncnc3c2[nH]c2ccccc23)CC1 | – | – | – | – | – | 56
CN1CCN(S(=O)(=O)c2ccc(NC(=O)c3ccc(Br)s3)cc2)CC1 | – | – | – | 18 | – | –
OCc1ccccc1CNCc1ccccc1 | – | – | – | – | – | –
CC(C)(C)C(=O)Nc1cccc(-c2nc3ccccc3[nH]2)c1 | – | – | – | – | – | –
COc1ccc(-c2cc(C(=O)Nc3nc4c(C)cccc4s3)c3ccccc3n2)cc1OC | – | – | – | – | – | –
COc1ccc(CCNC(=O)c2ccc([N+](=O)[O-])cc2Cl)cc1OC | – | – | 71 | · | – | –
Cn1ncc([N+](=O)[O-])c1C(=O)N/N=C/c1ccc(F)cc1 | – | – | – | – | – | –
C[C@@H](NC(=O)C(=O)c1c[nH]c2ccccc12)c1ccccc1 | – | – | – | · | – | –
O=C(COC(=O)COc1ccccc1)Nc1ncc([N+](=O)[O-])s1 | – | – | 43.0 | · | – | –
Cc1ccc2nc(NC(=O)COC(=O)c3cccnc3)sc2c1 | – | – | – | · | – | –
Cc1ccc(S(=O)(=O)Nc2cc(C(C(=O)OC(C)C)C(=O)C(F)(F)F)c(O)c3ccccc23)c(C)c1 (stereo not drawn) | 31 | 51 | 114 | – | – | –
